Data published in ChEMBL document CHEMBL3860041, “Synthesis, biological evaluation and molecular modeling study of some new methoxylated 2-benzylthio-quinazoline-4(3H)-ones as nonclassical antifolates” (Bioorg Med Chem Lett, 2016).

What was measured:
[1] = Growth inhibition of human breast cancer cells after 48 hrs by SRB assay; assay type: functional; details: Cancer cell lines
Summary of the method: (§1)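 Follow-up NCI panel testing over a 5-log dose range for each cell line. GI50, TGI and LC50 were monitored, with 5-fluorouracil run as the positive control. Values are grouped by tumour subpanel.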

[2] = Growth inhibition of human ACHN cells at 10 uM after 48 hrs by SRB assay relative to control; assay type: functional; details: read-out: GI
Summary of the method: (§2)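 NCI 60-cell-line panel, nine tumor subpanels; compounds tested at a single dose of 10 μM in the primary screen.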

[3] = Growth inhibition of human CNS cancer cells after 48 hrs by SRB assay; assay type: functional; details: Cancer cell lines
Summary of the method: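 Five-log dose range against NCI tumor cell lines, monitoring GI50, TGI and LC50 for each cell line; MG-MID values derived across the panel; 5-fluorouracil positive control.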

[4] = Growth inhibition of human HT-29 cells at 10 uM after 48 hrs by SRB assay relative to control; assay type: functional; details: HT-29, 48 h, read-out: GI; summary of the method: as §2
[5] = Growth inhibition of human A498 cells at 10 uM after 48 hrs by SRB assay relative to control; assay type: functional; details: A498, 48 h, read-out: GI; summary of the method: as §2
[6] = tested on: Cancer cell lines; test: Potency index, ratio of 5-fluorouracil GI50 to compound GI50 for human renal cancer cells; assay type: functional
Summary of the method: (§3)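 GI50 for each cell line came from NCI panel testing over a 5-log dose range, with 5-fluorouracil tested alongside as the reference drug. The index relates the 5-fluorouracil GI50 to the compound GI50 within each tumour subpanel.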

[7] = tested on: Cancer cell lines; test: Potency index, ratio of 5-fluorouracil GI50 to compound GI50 for human CNS cancer cells; assay type: functional; summary of the method: as §3
[8] = tested on: Cancer cell lines; test: Potency index, ratio of 5-fluorouracil GI50 to compound GI50 for human prostate cancer cells; assay type: functional; summary of the method: as §3
[9] = Growth inhibition of human MOLT4 cells at 10 uM after 48 hrs by SRB assay relative to control; assay type: functional; details: MOLT-4, 48 h, read-out: GI; summary of the method: as §2
[10] = Growth inhibition of human UACC257 cells at 10 uM after 48 hrs by SRB assay relative to control; assay type: functional; details: UACC-257, 48 h, read-out: GI
Summary of the method: (§4)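 Primary screen across the full NCI 60 human tumour cell line panel, which covers nine tumour subpanels. A single dose of 10 μM was applied to each line, and growth was recorded for each cell line.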

[11] = Growth inhibition of human MCF7 cells at 10 uM after 48 hrs by SRB assay relative to control; assay type: functional; details: MCF7, 48 h, read-out: GI; summary of the method: as §2
[12] = Growth inhibition of human prostate cancer cells after 48 hrs by SRB assay; assay type: functional; details: Cancer cell lines; summary of the method: as §1
[13] = Growth inhibition of human BT549 cells at 10 uM after 48 hrs by SRB assay relative to control; assay type: functional; details: BT-549, 48 h, read-out: GI; summary of the method: as §2
[14] = Growth inhibition of human HOP92 cells at 10 uM after 48 hrs by SRB assay relative to control; assay type: functional; details: HOP-92, 48 h, read-out: GI; summary of the method: as §2
[15] = Growth inhibition of human HCT116 cells at 10 uM after 48 hrs by SRB assay relative to control; assay type: functional; details: HCT-116, 48 h, read-out: GI; summary of the method: as §2
[16] = Growth inhibition of human K562 cells at 10 uM after 48 hrs by SRB assay relative to control; assay type: functional; details: K562, 48 h, read-out: GI; summary of the method: as §2
[17] = Growth inhibition of human LOXIMVI cells at 10 uM after 48 hrs by SRB assay relative to control; assay type: functional; details: LOX IMVI, read-out: GI; summary of the method: as §2
[18] = Growth inhibition of human UACC62 cells at 10 uM after 48 hrs by SRB assay relative to control; assay type: functional; details: UACC-62, 48 h, read-out: GI; summary of the method: as §4
[19] = Growth inhibition of human SF268 cells at 10 uM after 48 hrs by SRB assay relative to control; assay type: functional; details: SF-268, 48 h, read-out: GI; summary of the method: as §2
[20] = Growth inhibition of human Caki1 cells at 10 uM after 48 hrs by SRB assay relative to control; assay type: functional; details: CAKI-1, 48 h, read-out: GI; summary of the method: as §2
[21] = Growth inhibition of human UO31 cells at 10 uM after 48 hrs by SRB assay relative to control; assay type: functional; details: UO-31, 48 h, read-out: GI; summary of the method: as §4
[22] = Growth inhibition of human RPMI8226 cells at 10 uM after 48 hrs by SRB assay relative to control; assay type: functional; details: RPMI-8226, 48 h, read-out: GI; summary of the method: as §2
[23] = Growth inhibition of human SW620 cells at 10 uM after 48 hrs by SRB assay relative to control; assay type: functional; details: SW-620, 48 h, read-out: GI; summary of the method: as §4
[24] = Growth inhibition of human NCI-H23 cells at 10 uM after 48 hrs by SRB assay relative to control; assay type: functional; details: NCI-H23, 48 h, read-out: GI; summary of the method: as §2
[25] = target: T1, Dihydrofolate reductase (Bos taurus, UniProt P00376); test: Inhibition of bovine liver DHFR preincubated for 2 mins followed by addition of FH2 as substrate and NADPH
T1 sequence (P00376 whole entry): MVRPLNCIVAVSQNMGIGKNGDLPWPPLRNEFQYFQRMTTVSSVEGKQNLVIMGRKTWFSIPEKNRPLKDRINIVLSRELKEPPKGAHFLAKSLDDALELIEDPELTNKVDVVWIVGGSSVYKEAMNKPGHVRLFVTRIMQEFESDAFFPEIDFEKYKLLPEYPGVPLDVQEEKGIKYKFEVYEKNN

[26] = Growth inhibition of human leukemia cells after 48 hrs by SRB assay; assay type: functional; details: Leukemia cell; for CC50: read-out: LC50 (the source's name); summary of the method: as §1
[27] = Growth inhibition of human OVCAR4 cells at 10 uM after 48 hrs by SRB assay relative to control; assay type: functional; details: OVCAR-4, 48 h, read-out: GI; summary of the method: as §2
[28] = Growth inhibition of human SK-MEL-5 cells at 10 uM after 48 hrs by SRB assay relative to control; assay type: functional; details: SK-MEL-5, 48 h, read-out: GI; summary of the method: as §4
[29] = Growth inhibition of human SK-MEL-28 cells at 10 uM after 48 hrs by SRB assay relative to control; assay type: functional; details: SK-MEL-28, 48 h, read-out: GI; summary of the method: as §4
[30] = Growth inhibition of human IGROV1 cells at 10 uM after 48 hrs by SRB assay relative to control; assay type: functional; details: IGROV-1, 48 h, read-out: GI; summary of the method: as §2
[31] = Growth inhibition of human SR cells at 10 uM after 48 hrs by SRB assay relative to control; assay type: functional; details: read-out: GI; summary of the method: as §4
[32] = tested on: Cancer cell lines; test: Potency index, ratio of 5-fluorouracil GI50 to compound GI50 for human breast cancer cells; assay type: functional; summary of the method: as §3
[33] = Growth inhibition of human SF539 cells at 10 uM after 48 hrs by SRB assay relative to control; assay type: functional; details: SF-539, 48 h, read-out: GI; summary of the method: as §2

SMILES	GI50 [1] [µM]	LC50 [1] [µM]	TGI [1] [µM]	inhibition of growth at 10 µM [2] [%]	GI50 [3] [µM]	LC50 (lethal concentration, 50% net cell kill) [3] [µM]	TGI [3] [µM]	inhibition of growth at 10 µM [4] [%]	inhibition of growth at 10 µM [5] [%]	RatioGI50 [6]	RatioGI50 [7]	RatioGI50 [8]	inhibition of growth at 10 µM [9] [%]	inhibition of growth at 10 µM [10] [%]	inhibition of growth at 10 µM [11] [%]	GI50 [12] [µM]	LC50 (concentration killing 50% of cells) [12] [µM]	inhibition of growth at 10 µM [13] [%]	inhibition of growth at 10 µM [14] [%]	inhibition of growth at 10 µM [15] [%]	other results
COc1cc(CSc2nc3ccc(C)cc3c(=O)n2-c2ccccc2)cc(OC)c1OC	2.3	> 100	84.3	55.3	5.4	> 100	60.9	85.7	84	10	10	10	78.2	49.8	80.1	3.4	> 100	80.4	32.1	73.4	inhibition of growth at 10 µM [16]: 89.6%; inhibition of growth at 10 µM [17]: 64%; inhibition of growth at 10 µM [18]: 79.2%; inhibition of growth at 10 µM [19]: 52.6%; inhibition of growth at 10 µM [20]: 72.4%; inhibition of growth at 10 µM [21]: 75.9%; inhibition of growth at 10 µM [22]: 45.1%; inhibition of growth at 10 µM [23]: 70.3%; inhibition of growth at 10 µM [24]: 78%; IC50 [25]: 7 µM; GI50 [26]: 1.8 µM; TGI [26]: > 100 µM; CC50 [26]: > 100 µM; inhibition of growth at 10 µM [27]: 42.8%; inhibition of growth at 10 µM [28]: 80%; inhibition of growth at 10 µM [29]: 47.9%; inhibition of growth at 10 µM [30]: 66.8%; inhibition of growth at 10 µM [31]: 79.7%; RatioGI50 [32]: 10; inhibition of growth at 10 µM [33]: 96.5%
COc1cc(CSc2nc3ccc(C)cc3c(=O)n2Cc2ccccc2)cc(OC)c1OC	2.8	> 100	47.5	53.3	3.5	81.9	46.7	89.5	93	10	10	10	69.2	52.6	82	2.9	> 100	65.2	43.4	74.9	TGI [12]: 60.2 µM; inhibition of growth at 10 µM [16]: 86.2%; inhibition of growth at 10 µM [17]: 60.2%; inhibition of growth at 10 µM [18]: 78.6%; inhibition of growth at 10 µM [19]: 48.5%; inhibition of growth at 10 µM [20]: 71.3%; inhibition of growth at 10 µM [21]: 68%; inhibition of growth at 10 µM [22]: 46%; inhibition of growth at 10 µM [23]: 74.2%; inhibition of growth at 10 µM [24]: 78.7%; IC50 [25]: 1 µM; GI50 [26]: 2.4 µM; TGI [26]: 85.2 µM; CC50 [26]: > 100 µM; inhibition of growth at 10 µM [27]: 46.9%; inhibition of growth at 10 µM [28]: 82.2%; inhibition of growth at 10 µM [29]: 48%; inhibition of growth at 10 µM [30]: 75.7%; inhibition of growth at 10 µM [31]: 82%; RatioGI50 [32]: 10
